Compound activity from PubChem.
This is a sample that favours compounds with a hit; in the whole collection about 0.79% have one here.
hIAP activ: human IAP activators, primary screen, biochemical, luminescence, uHTS; Intestinal-type alkaline phosphatase (Homo sapiens), P09923; purified human IAP, CDP-Star luminescence, 30 min; active compounds read high; 1 = vehicle-only enzyme, 0 = enzyme-free background; activation factor at 10 µM; hit rate 0.16% among 330,000;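 active = activation factor of the enzyme at least 2-fold when tested at 20 µM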
Target sequence (P09923 whole entry, looked up): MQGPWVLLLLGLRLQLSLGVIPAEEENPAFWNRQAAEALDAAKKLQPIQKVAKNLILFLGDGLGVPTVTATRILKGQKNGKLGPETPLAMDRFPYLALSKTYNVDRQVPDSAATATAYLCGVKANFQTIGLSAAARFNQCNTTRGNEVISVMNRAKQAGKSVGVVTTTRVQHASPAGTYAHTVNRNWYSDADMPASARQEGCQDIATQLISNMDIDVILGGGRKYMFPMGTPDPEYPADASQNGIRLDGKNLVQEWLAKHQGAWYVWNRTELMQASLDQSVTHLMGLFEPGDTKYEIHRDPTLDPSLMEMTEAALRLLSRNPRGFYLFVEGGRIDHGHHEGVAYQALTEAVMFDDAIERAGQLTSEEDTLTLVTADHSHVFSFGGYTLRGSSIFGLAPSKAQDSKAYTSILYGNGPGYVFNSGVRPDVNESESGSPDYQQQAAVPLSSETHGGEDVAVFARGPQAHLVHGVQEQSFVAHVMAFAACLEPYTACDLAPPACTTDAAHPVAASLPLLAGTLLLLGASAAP
bIAP inh: bovine intestinal alkaline phosphatase inhibitors, primary screen, selectivity assay for TNAP inhibitor project, biochemical, bovine IAP, CDP-star luminescence. 190,000 tested, under 10 active. purified bovine IAP, 30 min. inhibition, % at 20 µM;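 active = over 50% inhibition of intestinal alkaline phosphatase at 20 µM in the single-dose screen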
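Incubation: 30 min reaction at room temperature / Material: purified bovine intestinal alkaline phosphatase (IAP) enzyme / Input: enzyme at 1/65,000,000 dilution / Dosing: 20 µM single dose / Signal: CDP-star luminescence signal / Reagent: CDP-star chemiluminescent phosphatase substrate, 30 µM final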
bIAP act: bovine intestinal alkaline phosphatase activators, primary screen, biochemical, bovine IAP, CDP-star luminescence; activation factor at 20 µM; hit rate 0.17% among 200,000; alkaline phosphatase, intestinal [Bos taurus]; purified bovine IAP, 30 min; active compounds read high; fold of DMSO-control signal, blank-subtracted;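 active = activation factor of 2 or more at 20 µM, a signal rise over negative controls twice the positive control's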
hIAP inh: human IAP inhibitors, primary screen, biochemical, luminescence, uHTS | Intestinal-type alkaline phosphatase (Homo sapiens), P09923 | purified IAP, CDP-Star luminescence, 30 min | hit rate 0.12% among 330,000 | AID 2544, 2010 | inhibition, % at 10 µM;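 active = inhibition reaching a set limit with compound at 10 µM in the primary screen, cut at about 35% in these data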;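 also: plate controls were DMSO wells with enzyme for no effect and no-enzyme buffer wells for full effect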
mIAP activ: activators of mouse IAP, primary screen, biochemical, luminescence, uHTS. muIAP, CDP-Star luminescence, 30 min; active compounds read high; 1 = vehicle-only enzyme signal, 0 = enzyme-free wells. activation factor at 10 µM. hit rate 0.24% among 330,000. AID 2805, 2010;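 active = activation factor of at least 2 at 20 µM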
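Assay system: mouse IAP enzyme; Reagent: CDP-Star chemiluminescent phosphatase substrate; Compound: DMSO-dissolved test compounds; Incubation: 30 min, room temperature; Technique: luminescence from enzymatic CDP-Star hydrolysis; Controls: DMSO-only wells and no-enzyme negative control.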
mIAP inh: inhibitors of mouse IAP, primary screen, biochemical, luminescence, uHTS; purified mouse IAP, CDP-Star luminescence, 30 min; inhibition, % at 10 µM; hit rate 0.2% among 330,000; AID 2806, 2010;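 active = inhibition of at least 40% at 10 µM in the primary screen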;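 also: plate controls were DMSO with enzyme for no effect and no enzyme wells for full effect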
hIAP act conf: human IAP activators, confirmation, biochemical, luminescence, single concentration, uHTS hits; AID 434926, 2010; hit rate 10% among 880; activation (%Activity, negative = activation), % at 8.3 µM; shares compounds with hIAP activ; purified IAP, CDP-Star luminescence, 30 min; active compounds read low;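 active = at least twofold enzyme activation in any of six single-dose repeats, which the averaged readout prints as negative percent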
An asterisk follows results filed as active; i = inactive; . = not tested or not shown.

SMILES | hIAP activ | bIAP inh | bIAP act | hIAP inh | mIAP activ | mIAP inh | hIAP act conf
Cn1c(CNC(=O)CNC(=O)c2ccccc2F)cc(=O)n(C)c1=O | 0.92 | . | . | 8 | 0.97 | 3 | .
COc1ccc(O)c(/C=N/NC(=S)NCCc2ccccc2)c1 | 2.1* | . | . | -107 | 0.91 | 9 | -91*
CC(=O)CCc1ccc(Oc2nc(-c3cccnc3)nc3ccccc23)cc1 | 0.64 | -13 | 1.1 | 36* | 0.86 | 14 | 42
CC(C)COc1ccc(C(=O)Nc2ncn[nH]2)cc1 | 1.1 | . | . | -10 | 1.1 | -12 | .
Cc1ccc(C(=O)Nn2cnc3scc(-c4cccs4)c3c2=O)c(O)c1 | 0.98 | 4 | 1 | 2 | 0.77 | 23 | .
Cc1cc(O)c(-c2cc(C(=O)NCc3ccc4c(c3)OCO4)[nH]n2)cc1C | 0.86 | -56 | 1.6 | 14 | 1.3 | -29 | .
O=C(CCN1C(=O)COc2ccccc21)NCCN1CCN(c2cccc(Cl)c2)CC1 | 0.97 | -3 | 1 | 3 | 0.96 | 4 | .
CCOC(=O)CSc1nc2c(c(=O)[nH]c(=O)n2C)n1CCc1ccccc1 | 1.1 | 10 | 0.9 | -11 | 1.1 | -10 | .
O=C(O)COn1c(-c2ccc(Cl)cc2)nc2ccc(Cl)cc21 | 2.2* | 7 | 0.9 | -116 | 0.96 | 4 | 27
O=c1ccc2cc(O)c(O)cc2o1 | 0.6 | 1 | 1 | 40* | 0.61 | 39 | -18
Cc1cc(NS(=O)(=O)c2ccc(NC(=O)C(C)Oc3ccc4c(C)cc(=O)oc4c3)cc2)no1 (stereo not drawn) | 2.6* | 3 | 1 | -162 | 0.94 | 6 | -23
CC(=O)Nc1ccc(NC(=O)c2cc(C3CC3)nc3c2cnn3C(C)C)cc1 | 1.3 | . | . | -26 | 0.98 | 2 | .
COc1ccccc1/C=C/C=N/n1c(-c2cc(C)[nH]n2)n[nH]c1=S | 2.1* | 0 | 1 | -111 | 1 | -1 | 11
COC(=O)c1nnn(-c2nonc2N)c1CSc1nc2ccccc2o1 | 3.3* | -1 | 1 | -227 | 0.94 | 6 | 0
CC(C)(Oc1cccc2ccccc12)C(=O)O | 0.86 | -4 | 1 | 14 | 1 | -1 | .
CCc1ccc(S(=O)(=O)/N=C2\C=C(NS(=O)(=O)c3ccccc3)C(=O)c3ccccc32)cc1 | 0.64 | . | . | 36* | 0.87 | 13 | -22
COc1ccc(C2c3ccc(O)cc3Oc3ncn4nc(-c5ccncc5)nc4c32)cc1OC (stereo not drawn) | 0.59 | . | . | 41* | 0.86 | 14 | 4
CCCCOc1ccc(NC(=O)C(=O)NCCCn2ccnc2)cc1 | 1.1 | -25 | 1.3 | -12 | 0.89 | 11 | .
O=C1CC(c2ccc(F)cc2)Cc2nc(NCc3ccco3)ncc21 (stereo not drawn) | 0.87 | 12 | 0.9 | 13 | 0.9 | 10 | .
COc1ccc(-c2nnn(CC(=O)N(Cc3cccs3)C(C)C(=O)NC3CCCC3)n2)cc1OC (stereo not drawn) | 0.94 | -25 | 1.3 | 6 | 1.1 | -7 | .
CCC(=O)NS(=O)(=O)c1ccc(N=NN2CCCCC2)cc1 | 0.9 | -16 | 1.2 | 10 | 1 | -1 | .
CCOC(=O)c1ccc(Oc2cn[nH]c2-c2ccc(OCC(=O)NN)cc2O)cc1 | 2.4* | . | . | -136 | 0.94 | 6 | 4
Cc1ccc2ncccc2c1 | 1.1 | . | . | -9 | 1.1 | -10 | .
CC(/C=C/c1ccccc1)=N\Nc1nc2c(c(=O)[nH]c(=O)n2C)n1CCO | 0.88 | . | . | 12 | 0.91 | 9 | .
Cc1cc(NS(=O)(=O)c2ccc(NC(=O)C(C(C)C)N3C(=O)c4ccccc4C3=O)cc2)nc(C)n1 (stereo not drawn) | 0.61 | -3 | 1 | 39* | 1 | -1 | -41
SMILES | hIAP activ | bIAP inh | bIAP act | hIAP inh | mIAP activ | mIAP inh | hIAP act conf
O=C(Nc1ccc2c(c1)CCC2)Nc1ccc(F)cc1F | 0.95 | . | . | 5 | 1.3 | -32 | .
COc1ccc(NC(=O)CCN2CCN(S(=O)(=O)c3cc(Cl)ccc3OC)CC2)cc1 | 0.64 | 4 | 1 | 36* | 0.94 | 6 | 36
COc1cc(/C=C2\SC(=S)N(NC(=O)c3ccc(O)c(OC)c3)C2=O)ccc1O | 0.54 | . | . | 46* | 0.74 | 26 | -50
N#Cc1sc(NCc2cccc(Cl)c2)nc1Cl | 0.94 | . | . | 6 | 1.1 | -13 | .
CN(C)c1ccc(NC(=O)Nc2csc3ccccc23)cc1 | 2 | . | . | -100 | 1.4 | -36 | -84
O=C(NCCCN1CCOCC1)c1ccc2c(c1)N(Cc1ccc(Cl)cc1)C(=O)c1ccccc1S2=O (stereo not drawn) | 0.63 | . | . | 37* | 0.92 | 8 | -48*
CCOC(=O)c1c(NC(=O)COc2ncnc3sccc23)sc2c1CCC2 | 1.4 | 5 | 0.9 | -41 | 1 | -2 | .
OC[C@@H]1[C@@H](c2ccccc2)C(c2ccc(F)cc2)=NN1c1ccccc1 | . | . | . | . | 1.8 | -84 | .
CCOC(=O)[C@@H]1[C@H]2COc3ccccc3[C@@H]2N2C(=O)N(c3ccccc3)C(=O)[C@]12C | 1.1 | . | . | -9 | 0.94 | 6 | .
c1ccc(-c2cccc(-c3ccccn3)n2)nc1 | 2.1* | -16 | 1.2 | -105 | 1.1 | -8 | -113*
O=C(C1CCN(C2CC(=O)N(c3cccc(Cl)c3)C2=O)CC1)N1CCCC1 (stereo not drawn) | 2.9* | -4 | 1 | -194 | 1.1 | -10 | -27
Cc1cc(-n2c(SCC(=O)Nc3ccc(F)c(F)c3)nc3n[nH]c(C)c3c2=N)ccc1Cl | 2.1* | . | . | -107 | 1.1 | -14 | -40
O=C(NNC(=O)c1ccccc1Br)c1ccc2nc[nH]c2c1 | 2* | . | . | -103 | 0.9 | 10 | -10
C=CCN1C(=O)C2(NNc3ccccc3O2)c2ccccc21 (stereo not drawn) | 6.7* | -286 | 3.9* | i | 1.1 | -6 | -93*
CCOc1ccc(CCNC(=O)c2cc(-c3ccccc3)c(N3CCOCC3)s2)cc1OCC | 2.5* | . | . | -152 | 2.2* | -116 | 1
CC(Cc1cccs1)NC(=O)Nc1ccc(F)cc1 (stereo not drawn) | 0.99 | 3 | 1 | 1 | 1.2 | -17 | .
O=C(NNS(=O)(=O)c1ccccc1[N+](=O)[O-])c1ccccc1[N+](=O)[O-] | 1.1 | -2 | 1 | -14 | 0.94 | 6 | .
CC(C)(C)c1ccc(C(CC(=O)O)NC(=O)CCCc2ccccc2)cc1 (stereo not drawn) | 1.1 | 0 | 1 | -7 | 0.94 | 6 | .
O=c1cc(-c2ccc(O)c(O)c2)oc2cc(O)cc(O)c12 | 0.42 | . | . | 58* | 0.66 | 34 | -2
CC(=O)N1N=C(c2ccccc2)CC1c1cccs1 (stereo not drawn) | 1.1 | . | . | -15 | 0.99 | 1 | .
